Hits are enriched below; roughly 2.4% of the tested compounds scored in any of these assays.
HTRA1 inh: HTRA1 (human) protease inhibition | 340,000 tested, 0.5% active | Q92743 | inhibition, % at 5.96 µM | recombinant HTRA1, FP-rhodamine activity-based probe, fluorescence polarization; in the data active = inhibition above about 36%
ABHD4 inh: inhibitors of mouse ABHD4. AID 720543. purified mABHD4, FP-Rh probe fluorescence polarization. Q8VD66. inhibition, % at 8.92 µM. 370,000 tested, 0.54% active;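 active = inhibition exceeding the mean over every tested compound plus 3 SD, cut at about 30% in these data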
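Test system: mABHD4 protein; Read-out basis: % inhibition; Incubation: 45 min + 60 min at 25 °C; Repeats: single replicate; Technique: fluorescence polarization with parallel and perpendicular emission, 525/598 nm; Compound: 8.92 µM, single dose; Benchmarks: full inhibition S159A mutant plus DMSO, zero as sample-well median.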
PRMT1 FP inh: PRMT1 (human) inhibition, primary screen; 370,000 tested, 1.3% active; inhibition, % at 2.79 µM; recombinant PRMT1, activity-based probe fluorescence polarization; AID 652257;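 active = inhibition above about 21% made by adding two undisclosed values, limit read from the data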
JMJD2C inh: inhibitors of human GASC-1 (JMJD2C) demethylase | 330,000 tested, 0.069% active | inhibition, % at 2.35 µM | AID 2099 | Q9H3R0 | GST-JMJD2C(1-420) H3K9me3 demethylation, DELFIA europium;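 active = more than half of a compound's replicate wells show inhibition beyond 50%, single wells judged on their own value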;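 note: signal counts dimethyl H3K9 product captured on neutravidin plate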
SIAE inh: human SIAE inhibition, primary screen; Q9HAT2; SIAE FP-Rh probe binding, fluorescence polarization; inhibition, % at 9.66 µM; 370,000 tested, 0.69% active; AID 1053197;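 active = inhibition above a cutoff: mean of compounds within the control limits plus 3 SD of those, cut at about 17% in these data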
Target sequence (Q9HAT2 whole entry, looked up): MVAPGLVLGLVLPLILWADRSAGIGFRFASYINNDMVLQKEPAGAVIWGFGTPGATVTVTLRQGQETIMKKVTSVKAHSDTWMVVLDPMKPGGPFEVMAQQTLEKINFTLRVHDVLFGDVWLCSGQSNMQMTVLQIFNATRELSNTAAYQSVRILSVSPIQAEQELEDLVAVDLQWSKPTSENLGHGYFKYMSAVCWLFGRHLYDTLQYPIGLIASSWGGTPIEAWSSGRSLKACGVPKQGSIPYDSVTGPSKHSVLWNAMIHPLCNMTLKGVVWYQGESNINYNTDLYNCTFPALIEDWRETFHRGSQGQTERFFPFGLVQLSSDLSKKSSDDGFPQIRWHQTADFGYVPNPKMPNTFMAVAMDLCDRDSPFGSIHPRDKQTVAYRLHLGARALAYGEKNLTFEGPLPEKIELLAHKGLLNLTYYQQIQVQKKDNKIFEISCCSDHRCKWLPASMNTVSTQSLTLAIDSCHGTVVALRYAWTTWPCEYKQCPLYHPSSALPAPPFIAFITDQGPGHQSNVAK
HTRA1 conf: confirmation of human HTRA1 inhibitors; shares compounds with HTRA1 inh; inhibition, % at 5.96 µM; AID 540248; 1,600 tested, 66% active; recombinant HTRA1, FP-rhodamine activity-based probe, fluorescence polarization;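 active = mean inhibition over three repeats above a set limit taken from the earlier primary screen, cut at about 37% in these data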;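 note: inhibitors block probe binding so polarization drops and inhibition rises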
Each line names hits and unclear results; the compound was inactive in the other large screens (follow-up assays come after a bar, where shown).

O=C(c1cccc(Cl)c1)N1CCC2CC1c1cc(-c3ccccc3)ccc12 (stereo not drawn)	none (no result: JMJD2C inh)
Cc1ccc(NC(=O)C2C3C=CC(O3)C2C(=O)O)cc1C (stereo not drawn)	none
COc1cccc(/C=N/NC(=O)c2c(C)nc3ccc(Br)cn23)c1O	HTRA1 inh 54 (no result: ABHD4 inh, PRMT1 FP inh, SIAE inh) | HTRA1 conf 52
O=C(CCN1C(=O)/C(=C\c2ccccc2)SC1=S)NNC(=O)c1ccccc1O	HTRA1 inh 56 | HTRA1 conf 54
O=C(CSc1nc2ccccc2s1)N1CCOCC1	HTRA1 inh 161 | HTRA1 conf inactive
CCCCN(Cc1nc2ccccc2c(=O)[nH]1)C(=O)c1nn(C)c(=O)c2ccccc12	HTRA1 inh 85 (no result: JMJD2C inh) | HTRA1 conf inactive
COc1ccc2sc(-c3ccc(N(C)C)cc3)c(C#Cc3cncn3C)c2c1	HTRA1 inh 48 | HTRA1 conf inactive
O=C(N/N=C/c1cc(Br)cc(Cl)c1O)c1ccc2c(c1)OCO2	HTRA1 inh 42 | HTRA1 conf inactive
N#CC1=C(N)Oc2cc(N)ccc2C1c1ccsc1 (stereo not drawn)	none
Nc1c(S(=O)(=O)O)cc(NC(=O)c2ccccc2)c2c1C(=O)c1ccccc1C2=O	HTRA1 inh 55 (no result: ABHD4 inh, PRMT1 FP inh, SIAE inh) | HTRA1 conf 72
CCn1c2ccccc2c2c3ncc4cccn4c3ccc21	HTRA1 inh 47 | HTRA1 conf inactive
CCOC(=O)c1c(C)[nH]sc1=S	none
C=CC#CC[N+]1(CC#Cc2ccccc2)CCOCC1	HTRA1 inh 57 | HTRA1 conf 65
COc1cccc(/C=N/NC(=O)c2nc(-c3ccccc3)cc(-c3ccccc3)n2)c1O	HTRA1 inh 43 | HTRA1 conf 57
CN1C/C(=C/c2ccccc2)N2C(=O)C[C@@H](c3ccccc3)N=C12	none (no result: HTRA1 inh, JMJD2C inh)
Cc1ccccc1C1C(C#N)=C2N=C(N)c3c(sc4c3CCCCC4)N2C2=C1C(=O)CCC2 (stereo not drawn)	HTRA1 inh 50 (no result: ABHD4 inh, PRMT1 FP inh, SIAE inh) | HTRA1 conf inactive
Oc1ccc2ccccc2c1/C=N/Nc1nnc(-c2ncc[nH]2)c2ccccc12	HTRA1 inh 38 | HTRA1 conf 100
CCN(CC)c1ccc(N)cc1	HTRA1 inh 44 (no result: ABHD4 inh, PRMT1 FP inh, SIAE inh) | HTRA1 conf 66
COc1ccc2sc(-c3ccc(N(C)C)cc3)c(C#CCCO)c2c1	HTRA1 inh 37 | HTRA1 conf inactive
NC(=O)CC(NC(=O)c1ccccc1)c1ccc(N2CCN(c3ccccc3)CC2)c([N+](=O)[O-])c1 (stereo not drawn)	none
Cc1n[nH]c(C)c1S(=O)(=O)NCCc1ccccc1	none (no result: HTRA1 inh, JMJD2C inh)
COc1ccc(/C=N/N2C(C)CCCC2C)cc1O (stereo not drawn)	none
O=C(Oc1c(CN2CCOCC2)cc(Cl)c2cccnc12)c1ccccc1Br	HTRA1 inh 39 | HTRA1 conf inactive
CCCCNC(=O)C1(C)CCCCN1Cc1ccc(OCc2ccccc2)cc1 (stereo not drawn)	none (no result: HTRA1 inh, JMJD2C inh)
O=c1[nH]c2cc([N+](=O)[O-])cc(Cl)c2c2ccccc12	none (no result: JMJD2C inh)
Cc1ccc2c(c1)-c1c(cnn1CC(=O)NCCc1cccc(F)c1)CO2	none (no result: HTRA1 inh, JMJD2C inh)
Cc1ccc(Nc2c(-c3ccccn3)nc3ccc(C)cn23)cc1	HTRA1 inh 55 | HTRA1 conf 58
CCc1ccccc1-c1cc(C(C)=O)c2n(c1=O)CCC2	none (no result: HTRA1 inh, JMJD2C inh)
Clc1cccc(C2Nc3cccc4cccc(c34)N2)c1Cl	HTRA1 inh 58 | HTRA1 conf inactive
COc1ccc(S(=O)(=O)N2CCCCC2c2cc(C(=O)Nc3ccc(OC)cc3C)no2)cc1 (stereo not drawn)	none (no result: HTRA1 inh, JMJD2C inh)
O=C(NCc1ccccc1F)C1CCC(CNS(=O)(=O)c2cccc3cccnc23)CC1 (stereo not drawn)	none (no result: HTRA1 inh, JMJD2C inh)
COc1cc(NCCCCCCN)c2ncccc2c1OC	HTRA1 inh 38, ABHD4 inh 40 (no result: JMJD2C inh) | HTRA1 conf 39
O=C(NNC(=O)c1cc2cc(Br)ccc2oc1=O)c1ccc(O)cc1O	HTRA1 inh 58 | HTRA1 conf 83
Cc1cccc(OCC(=O)NC(=S)N2CCCc3ccccc32)c1	HTRA1 inh 48 | HTRA1 conf inactive
N/C(Cc1cccc2ccccc12)=N\OC(=O)c1ccc2c(c1)OCO2	HTRA1 inh 43 | HTRA1 conf inactive
Cc1oc2c(O)c(O)ccc2c(=O)c1-c1cnn(-c2ccccc2)c1	HTRA1 inh 61, PRMT1 FP inh 26 | HTRA1 conf 92
COCCCNC(=O)C[C@@H]1C(=O)N2CCCC3=C2[C@@]1(C(=O)OC)CCCC3	none (no result: HTRA1 inh, JMJD2C inh)
Cc1ccn2c(Nc3ccc4c(c3)OCO4)c(-c3ccccn3)nc2c1	HTRA1 inh 64, SIAE inh 25 | HTRA1 conf 75
CC(=NNc1nc2ccccc2s1)c1ccncn1	HTRA1 inh 48 (no result: JMJD2C inh) | HTRA1 conf inactive
CN1c2ccc(C#CC3CC3)cc2[C@@H]2[C@@H](CCN2C(=O)C2CCOCC2)[C@H]1CO	none (no result: HTRA1 inh, JMJD2C inh)
O=C(NCc1ccccn1)c1ccc2c(c1)N(Cc1ccccc1)CCS2	none
COc1ccc(Cc2c(-c3ccco3)nc3c(C)cc(Br)cn23)c(C)c1	none (no result: HTRA1 inh, JMJD2C inh)
Cc1cc(C)nc(SC2CC(=O)N(c3ccc(Br)cc3)C2=O)n1 (stereo not drawn)	none
CC1(C)Cc2c(C#N)c(NCc3ccco3)nc(-c3ccco3)c2CO1	none
COc1cccc(/C=N/NC(=O)N/N=C/c2cccc(OC)c2O)c1O	HTRA1 inh 60 | HTRA1 conf 85
O=S(=O)(c1cccnc1)N1CCn2cccc2C1c1ccccc1F (stereo not drawn)	HTRA1 inh 77 | HTRA1 conf inactive
CCc1nc2c(OCc3cccc(Cl)c3)cccn2c1N(C)C(=O)CC(C)C	none (no result: HTRA1 inh, JMJD2C inh)
C[C@H](O)C#Cc1ccc2c(c1)O[C@@H](CN(C)Cc1ccc(-c3ccccc3)cc1)[C@H](C)CN([C@@H](C)CO)S2(=O)=O	none (no result: JMJD2C inh)
O=C(O)c1cccc(S(=O)(=O)NCC(=O)N2CCN(c3ccccn3)CC2)c1	none (no result: HTRA1 inh, JMJD2C inh)
Cc1ccc(Nc2c(-c3ccccn3)nc3cc(C)ccn23)cc1	HTRA1 inh 44 | HTRA1 conf 61
CC(C)[C@H](NC(=O)N1CCOCC1)C(=O)N1CCC[C@H]1C(=O)NCc1ccccc1	none (no result: HTRA1 inh, JMJD2C inh)
O=C(C[C@H]1C[C@H](C(=O)N2CCOCC2)[C@@]2(CCC3CCCC3)c3[nH]c4cc(-c5ccco5)ccc4c3CCN2C1=O)NCCC1=CCCCC1	none (no result: ABHD4 inh, PRMT1 FP inh, JMJD2C inh, SIAE inh)
O=C(N[C@H](C(=O)N1CCC[C@H]1C(=O)NCCc1ccccc1Cl)C1CCCCC1)c1ccccc1	none (no result: HTRA1 inh, JMJD2C inh)
CC(=O)Nc1cc(-c2cccc(C(=O)NCCO)c2)cn2c(-c3cccc(C(F)(F)F)c3)cnc12	none (no result: HTRA1 inh, JMJD2C inh)
O=C(NC1CCCCC1)C1c2ccccc2OCC(=O)N1Cc1ccccc1 (stereo not drawn)	none (no result: HTRA1 inh, JMJD2C inh)
Cc1c(Cl)cccc1NS(=O)(=O)c1ccc2c(c1)C1C=CCC1C(c1ccc(C(=O)O)cc1)N2 (stereo not drawn)	HTRA1 inh 38 (no result: ABHD4 inh, PRMT1 FP inh, SIAE inh) | HTRA1 conf inactive
COc1ccc(-n2c(SCC(=O)Nc3ccccc3-c3ccccc3)nnc2-c2ccco2)cc1	none (no result: HTRA1 inh, JMJD2C inh)
CC1(C)CC(CC(=O)NNc2nc(-c3ccccc3)cs2)C(=O)O1 (stereo not drawn)	none
CCCC(=O)N1CCCC(c2cc(C(=O)Nc3ccccc3)no2)C1 (stereo not drawn)	none (no result: HTRA1 inh, JMJD2C inh)
CC(C)(C)NC(=S)Nc1ccc(Nc2ccccc2)cc1	HTRA1 inh 46 | HTRA1 conf inactive
N#CC(c1nc2ccccc2nc1N1CCOCC1)S(=O)(=O)c1ccccc1 (stereo not drawn)	none (no result: JMJD2C inh)

Bioassay records deposited in PubChem by several laboratories.
